Assay results published in ChEMBL document CHEMBL4610092, “Cytotoxic Nitrogenated Azaphilones from the Deep-Sea-Derived Fungus Chaetomium globosum MP4-S01-7” (J Nat Prod, 2020).

What was measured:
[1] = tested on: MGC-803; test: Cytotoxicity against human MGC803 cells assessed as reduction in cell viability measured after 72 hrs by CCK8 assay; assay type: functional, cell-based; conditions: MGC-803, 72 h
Summary of the method: (§1)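 MGC803 or AGS cells (RPMI 1640, 10% FBS, 5% CO₂, 37 °C) plated at 3 × 10³ per well overnight, then exposed to 0.1–10 μM for 72 h. Viability was read by CCK8 absorbance at 450 nm, and IC₅₀ was calculated from the concentration series.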

[2] = tested on: AGS; test: Cytotoxicity against human AGS cells assessed as reduction in cell viability measured after 72 hrs by CCK8 assay; assay type: functional, cell-based; summary of the method: as §1
[3] = tested on: MGC-803; test: Cell cycle arrest in human MGC803 cells assessed as accumulation at G2/M-phase at 0.2 uM measured after 24 hrs by propidium iodide staining based flow cytometry (reference value: 22%); assay type: functional
[4] = tested on: AGS; test: Induction of apoptosis in human AGS cells assessed as late apoptotic cells at 1 uM measured after 48 hrs FITC-A/PE-A staining based flow cytometry (reference value: 1.89 to 3.49%); assay type: functional
[5] = tested on: MGC-803; test: Induction of apoptosis in human MGC803 cells assessed as late apoptotic cells at 0.5 uM measured after 48 hrs FITC-A/PE-A staining based flow cytometry (reference value: 0.9 to 2.18%); assay type: functional
[6] = tested on: AGS; test: Induction of apoptosis in human AGS cells assessed as early apoptotic cells at 1 uM measured after 48 hrs FITC-A/PE-A staining based flow cytometry (reference value: 1.77 to 2.91%); assay type: functional
[7] = tested on: MGC-803; test: Induction of apoptosis in human MGC803 cells assessed as necrotic cells at 0.5 uM measured after 48 hrs FITC-A/PE-A staining based flow cytometry (reference value: 0.9 to 2.18%); assay type: functional
[8] = tested on: MGC-803; test: Induction of apoptosis in human MGC803 cells assessed as viable cells at 5 uM measured after 48 hrs FITC-A/PE-A staining based flow cytometry (reference value: 94.89 to 96.41%); assay type: functional; conditions: MGC-803, 48 h, read-out: Activity
[9] = tested on: MGC-803; test: Cell cycle arrest in human MGC803 cells assessed as accumulation at G1-phase at 0.2 uM measured after 24 hrs by propidium iodide staining based flow cytometry (reference value: 45%); assay type: functional
[10] = tested on: AGS; test: Induction of apoptosis in human AGS cells assessed as viable cells at 0.5 uM measured after 48 hrs FITC-A/PE-A staining based flow cytometry (reference value: 92.05 to 93.85%); assay type: functional; conditions: read-out: Activity
[11] = tested on: AGS; test: Induction of apoptosis in human AGS cells assessed as viable cells at 1 uM measured after 48 hrs FITC-A/PE-A staining based flow cytometry (reference value: 92.05 to 93.85%); assay type: functional; conditions: read-out: Activity
[12] = tested on: AGS; test: Induction of apoptosis in human AGS cells assessed as necrotic cells at 0.2 uM measured after 48 hrs FITC-A/PE-A staining based flow cytometry (reference value: 1.35 to 2.69%); assay type: functional
[13] = tested on: AGS; test: Induction of apoptosis in human AGS cells assessed as early apoptotic cells at 5 uM measured after 48 hrs FITC-A/PE-A staining based flow cytometry (reference value: 1.77 to 2.91%); assay type: functional
[14] = tested on: AGS; test: Induction of apoptosis in human AGS cells assessed as viable cells at 5 uM measured after 48 hrs FITC-A/PE-A staining based flow cytometry (reference value: 92.05 to 93.85%); assay type: functional; conditions: read-out: Activity
[15] = tested on: MGC-803; test: Cell cycle arrest in human MGC803 cells assessed as accumulation at G1-phase at 1 uM measured after 24 hrs by propidium iodide staining based flow cytometry (reference value: 45%); assay type: functional
[16] = tested on: MGC-803; test: Cell cycle arrest in human MGC803 cells assessed as accumulation at S-phase at 1 uM measured after 24 hrs by propidium iodide staining based flow cytometry (reference value: 33%); assay type: functional
[17] = tested on: AGS; test: Induction of apoptosis in human AGS cells assessed as necrotic cells at 0.5 uM measured after 48 hrs FITC-A/PE-A staining based flow cytometry (reference value: 1.35 to 2.69%); assay type: functional
[18] = tested on: MGC-803; test: Induction of apoptosis in human MGC803 cells assessed as early apoptotic cells at 0.2 uM measured after 48 hrs FITC-A/PE-A staining based flow cytometry (reference value: 0.59 to 3.54%); assay type: functional
[19] = tested on: MGC-803; test: Cell cycle arrest in human MGC803 cells assessed as accumulation at G2/M-phase at 1 uM measured after 24 hrs by propidium iodide staining based flow cytometry (reference value: 22%); assay type: functional
[20] = tested on: MGC-803; test: Induction of apoptosis in human MGC803 cells assessed as early apoptotic cells at 1 uM measured after 48 hrs FITC-A/PE-A staining based flow cytometry (reference value: 0.59 to 3.54%); assay type: functional
[21] = tested on: MGC-803; test: Induction of apoptosis in human MGC803 cells assessed as early apoptotic cells at 0.5 uM measured after 48 hrs FITC-A/PE-A staining based flow cytometry (reference value: 0.59 to 3.54%); assay type: functional
[22] = tested on: MGC-803; test: Induction of apoptosis in human MGC803 cells assessed as late apoptotic cells at 0.2 uM measured after 48 hrs FITC-A/PE-A staining based flow cytometry (reference value: 0.9 to 2.18%); assay type: functional
[23] = tested on: MGC-803; test: Induction of apoptosis in human MGC803 cells assessed as necrotic cells at 5 uM measured after 48 hrs FITC-A/PE-A staining based flow cytometry (reference value: 0.9 to 2.18%); assay type: functional
[24] = tested on: MGC-803; test: Induction of apoptosis in human MGC803 cells assessed as viable cells at 1 uM measured after 48 hrs FITC-A/PE-A staining based flow cytometry (reference value: 94.89 to 96.41%); assay type: functional; conditions: MGC-803, 48 h, read-out: Activity
[25] = tested on: MGC-803; test: Induction of apoptosis in human MGC803 cells assessed as necrotic cells at 1 uM measured after 48 hrs FITC-A/PE-A staining based flow cytometry (reference value: 0.9 to 2.18%); assay type: functional
[26] = tested on: MGC-803; test: Induction of apoptosis in human MGC803 cells assessed as viable cells at 0.5 uM measured after 48 hrs FITC-A/PE-A staining based flow cytometry (reference value: 94.89 to 96.41%); assay type: functional; conditions: MGC-803, 48 h, read-out: Activity
[27] = tested on: MGC-803; test: Induction of apoptosis in human MGC803 cells assessed as late apoptotic cells at 1 uM measured after 48 hrs FITC-A/PE-A staining based flow cytometry (reference value: 0.67 to 0.82%); assay type: functional
[28] = tested on: AGS; test: Induction of apoptosis in human AGS cells assessed as necrotic cells at 1 uM measured after 48 hrs FITC-A/PE-A staining based flow cytometry (reference value: 1.35 to 2.69%); assay type: functional
[29] = tested on: MGC-803; test: Induction of apoptosis in human MGC803 cells measured after 48 hrs FITC-A/PE-A staining based flow cytometry; assay type: functional, cell-based
[30] = tested on: AGS; test: Induction of apoptosis in human AGS cells assessed as early apoptotic cells at 0.2 uM measured after 48 hrs FITC-A/PE-A staining based flow cytometry (reference value: 1.77 to 2.91%); assay type: functional
[31] = tested on: MGC-803; test: Cell cycle arrest in human MGC803 cells assessed as accumulation at S-phase at 0.5 uM measured after 24 hrs by propidium iodide staining based flow cytometry (reference value: 33%); assay type: functional
[32] = tested on: AGS; test: Induction of apoptosis in human AGS cells measured after 48 hrs FITC-A/PE-A staining based flow cytometry; assay type: functional, cell-based
[33] = tested on: AGS; test: Induction of apoptosis in human AGS cells assessed as late apoptotic cells at 5 uM measured after 48 hrs FITC-A/PE-A staining based flow cytometry (reference value: 1.89 to 3.49%); assay type: functional
[34] = tested on: MGC-803; test: Cell cycle arrest in human MGC803 cells assessed as accumulation at G1-phase at 0.5 uM measured after 24 hrs by propidium iodide staining based flow cytometry (reference value: 45%); assay type: functional
[35] = tested on: MGC-803; test: Induction of apoptosis in human MGC803 cells assessed as late apoptotic cells at 5 uM measured after 48 hrs FITC-A/PE-A staining based flow cytometry (reference value: 0.67 to 0.82%); assay type: functional
[36] = tested on: MGC-803; test: Induction of apoptosis in human MGC803 cells assessed as viable cells at 0.2 uM measured after 48 hrs FITC-A/PE-A staining based flow cytometry (reference value: 94.89 to 96.41%); assay type: functional; conditions: MGC-803, 48 h, read-out: Activity
[37] = tested on: MGC-803; test: Induction of apoptosis in human MGC803 cells assessed as early apoptotic cells at 5 uM measured after 48 hrs FITC-A/PE-A staining based flow cytometry (reference value: 0.59 to 3.54%); assay type: functional
[38] = tested on: MGC-803; test: Cell cycle arrest in human MGC803 cells assessed as accumulation at G2/M-phase at 0.5 uM measured after 24 hrs by propidium iodide staining based flow cytometry (reference value: 22%); assay type: functional
[39] = tested on: AGS; test: Induction of apoptosis in human AGS cells assessed as early apoptotic cells at 0.5 uM measured after 48 hrs FITC-A/PE-A staining based flow cytometry (reference value: 1.77 to 2.91%); assay type: functional
[40] = tested on: MGC-803; test: Induction of apoptosis in human MGC803 cells assessed as necrotic cells at 0.2 uM measured after 48 hrs FITC-A/PE-A staining based flow cytometry (reference value: 0.9 to 2.18%); assay type: functional
[41] = tested on: MGC-803; test: Cell cycle arrest in human MGC803 cells assessed as increase in accumulation at G1-phase measured after 24 hrs by propidium iodide staining based flow cytometry; assay type: functional
[42] = tested on: AGS; test: Induction of apoptosis in human AGS cells assessed as viable cells at 0.2 uM measured after 48 hrs FITC-A/PE-A staining based flow cytometry (reference value: 92.05 to 93.85%); assay type: functional; conditions: read-out: Activity
[43] = tested on: AGS; test: Induction of apoptosis in human AGS cells assessed as late apoptotic cells at 0.2 uM measured after 48 hrs FITC-A/PE-A staining based flow cytometry (reference value: 1.89 to 3.49%); assay type: functional
[44] = tested on: MGC-803; test: Cell cycle arrest in human MGC803 cells assessed as accumulation at S-phase at 0.2 uM measured after 24 hrs by propidium iodide staining based flow cytometry (reference value: 33%); assay type: functional
[45] = tested on: AGS; test: Induction of apoptosis in human AGS cells assessed as necrotic cells at 5 uM measured after 48 hrs FITC-A/PE-A staining based flow cytometry (reference value: 1.35 to 2.69%); assay type: functional
[46] = tested on: AGS; test: Induction of apoptosis in human AGS cells assessed as late apoptotic cells at 0.5 uM measured after 48 hrs FITC-A/PE-A staining based flow cytometry (reference value: 1.89 to 3.49%); assay type: functional

Compound: CC(=O)O[C@H]1C(=O)[C@@]2(C)[C@H]([C@H](OC(=O)c3ccccc3)[C@]3(O)C[C@H](OC(=O)[C@H](O)[C@@H](NC(=O)c4ccccc4)c4ccccc4)C(C)=C1C3(C)C)[C@]1(OC(C)=O)CO[C@@H]1C[C@@H]2O [PACLITAXEL]
- IC50 [1]: 3800 nM

Compound: C/C=C(\C)C(=O)C1=C2C3=CN(C/C=C(\C)CCC=C(C)C)C(/C=C/[C@@H](C)CC)=CC3=C(Cl)C(=O)[C@@]2(C)OC1=O
- IC50 [1]: 720 nM
- IC50 [2]: 120 nM

Compound: C/C=C(\C)C(=O)C1=C2C3=CN(CC=C(C)C)C(/C=C/[C@@H](C)CC)=CC3=C(Cl)C(=O)[C@@]2(C)OC1=O
- IC50 [1]: 6800 nM
- IC50 [2]: 2000 nM

Compound: CC[C@H](C)/C=C/C1=CC2=C(Cl)C(=O)[C@@]3(C)OC(=O)C(C(=O)[C@@H](C)[C@@H](C)O)=C3C2=CN1C/C=C(\C)CCC=C(C)C
- Activity [3]: 23%
- Activity [4]: 35.16%
- Activity [5]: 2.85%
- Activity [6]: 16.5%
- Activity [7]: 3.23%
- viability at 5 µM [8]: 20.1%
- Activity [9]: 48%
- viability at 0.5 µM [10]: 88.2%
- viability at 1 µM [11]: 45%
- Activity [12]: 1.37%
- Activity [13]: 1.86%
- viability at 5 µM [14]: 8.93%
- IC50 [1]: 460 nM
- Activity [15]: 58%
- Activity [16]: 32%
- Activity [17]: 2.85%
- Activity [18]: 2.96%
- Activity [19]: 9.4%
- Activity [20]: 4.16%
- Activity [21]: 2.65%
- Activity [22]: 2.23%
- Activity [23]: 5.03%
- viability at 1 µM [24]: 71.7%
- Activity [25]: 6.01%
- viability at 0.5 µM [26]: 91.3%
- Activity [27]: 18.17%
- Activity [28]: 3.36%
- Activity [29]: Dose-dependent effect
- IC50 [2]: 620 nM
- Activity [30]: 2.78%
- Activity [31]: 28%
- Activity [32]: Dose-dependent effect
- Activity [33]: 86.77%
- Activity [34]: 48%
- Activity [35]: 68.63%
- viability at 0.2 µM [36]: 90.7%
- Activity [37]: 6.2%
- Activity [38]: 24%
- Activity [39]: 5.89%
- Activity [40]: 4.06%
- Activity [41]: Dose-dependent effect
- viability at 0.2 µM [42]: 93.2%
- Activity [43]: 2.69%
- Activity [44]: 30%
- Activity [45]: 2.44%
- Activity [46]: 3.01%

Compound: CC[C@H](C)/C=C/C1=CC2=C(Cl)C(=O)[C@@]3(C)OC(=O)C(C(=O)[C@@H](C)[C@@H](C)O)=C3C2=CO1 [CHAETOVIRIDIN A]
- IC50 [1]: > 10000 nM
- IC50 [2]: > 10000 nM
